As a reminder, the Cmax is the maximum level reached in the sampled fluid or tissue. As a reminder, the inhibition in vivo is the drop in the measured response relative to a control, in per cent. The IC50 is the concentration that inhibits the measured activity by half. By half-life is commonly meant how long it takes for the measured level to halve. By bioavailability is commonly meant the share of a dose that reaches the circulation, judged against a reference dose that is usually intravenous. The term clearance denotes the volume of plasma or blood freed of the substance per unit of time.

Series [1] can be described thus: Cmax in dog at 10 mg/kg, po. Also noted: dose 10 mg/kg, route oral. The format is ADME, organism-based, Canis lupus familiaris. The conditions noted are these: in vivo. In outline:
(§1)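 Single intravenous dose of 2 mg/kg and single oral dose of 10 mg/kg, given separately, in rat, dog and monkey. Clearance and half-life taken from the iv arm; Cmax from the oral arm.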

Series [2] deals with Ovis aries. As to the kind of experiment: Inhibition of allergen-induced mucociliary clearance in sheep assessed as tracheal mucus velocity at 3 mg/kg, iv measured at 4 hrs (reference value: 47%). The format is functional. The conditions noted are these: Trachea. In outline:
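Five sheep received 3 mg/kg iv around allergen challenge. Tracheal mucus velocity measured at 4 h and 8 h and expressed as % of baseline.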

The target of series [3] is T1, Prostaglandin D2 receptor 2 (Homo sapiens, UniProt Q9Y5Y4).
T1 sequence (Q9Y5Y4 whole entry): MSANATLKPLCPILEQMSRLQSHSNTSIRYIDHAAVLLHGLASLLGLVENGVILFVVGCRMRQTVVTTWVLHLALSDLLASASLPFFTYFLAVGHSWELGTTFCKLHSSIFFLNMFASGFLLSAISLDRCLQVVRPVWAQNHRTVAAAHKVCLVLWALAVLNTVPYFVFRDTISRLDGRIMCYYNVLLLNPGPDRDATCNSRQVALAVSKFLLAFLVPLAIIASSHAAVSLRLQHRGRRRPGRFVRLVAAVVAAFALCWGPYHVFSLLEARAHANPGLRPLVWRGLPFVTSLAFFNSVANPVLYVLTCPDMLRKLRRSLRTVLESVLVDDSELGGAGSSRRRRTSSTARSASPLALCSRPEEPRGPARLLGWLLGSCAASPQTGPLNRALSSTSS
Put plainly: Binding affinity to human CRTH2 receptor. In outline:
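Competitive binding assay at human CRTH2, measuring displacement of tritium-labeled PGD2 by test compound; IC50 derived.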

A further series concerns Cavia porcellus. As to the kind of experiment: Antiallergic activity in ovalbumin-induced allergic lung inflammation Hartley guinea pig model assessed as total cellularity in bronchoalveolar lavage fluid at 20 mg/kg, po administered 1 hr before and 6 hrs after ovalbumin challenge measured after 24 hrs. The format is functional, organism-based. Also noted: dose 20 mg/kg. In a few lines:
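Female Hartley guinea pigs (375–425 g) sensitized ip on days 1 and 5 with 100 μg OVA plus 100 mg aluminum hydroxide in PBS, then challenged on day 15 with aerosolized 0.01% OVA for 60 min. Dosed orally 1 h before and 6 h after challenge; vehicle was Tween 80 in cherry syrup. On day 16, lungs lavaged with 2 × 10 mL PBS. Total cells counted by hemocytometer; differentials from stained cytospins. Unpaired t test.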

Series [4] in a line: Half life in monkey at 2 mg/kg, iv. The series is classed as ADME, organism-based, Macaca mulatta. Details: dose 2 mg/kg, route intravenous. The conditions noted are these: rhesus monkey, in vivo. In a few lines: as §1
A further series has as its target Cytochrome P450 2C19 (Homo sapiens, UniProt P33261). As to the kind of experiment: Inhibition of CYP2C19 (unknown origin). The series is classed as ADME.
Series [5] has as its system Mus musculus. As to the kind of experiment: Antiallergic activity in house dust mite-induced allergic airway disease BALB/c mouse model assessed as reduction in total cellularity in bronchoalveolar lavage fluid at 40 mg/kg, po after 72 hrs of HDM challenge. The format is functional, organism-based. The conditions noted are these: Lung. Details: dose 40 mg/kg. In a few lines:
(§2)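 BALB/c mice given house dust mite intratracheally via a catheter passed through the vocal cords. Test article 40 mg/kg orally once daily; dexamethasone 1 mg/kg ip once daily as reference. Total and differential BAL cells (eosinophils, macrophages, lymphocytes, neutrophils) counted 72 h after HDM challenge. Mean ± SEM, Mann–Whitney U test.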

A further series has as its system Rattus norvegicus. As to the kind of experiment: Oral bioavailability. The conditions noted are these: in vivo.
The test system of series [6] is Mus musculus. Put plainly: Antiallergic activity in house dust mite-induced allergic airway disease BALB/c mouse model assessed as reduction in airway inflammation at 40 mg/kg, po qd after 17 days. The series is classed as functional, organism-based. Details: dose 40 mg/kg. In a few lines:
as §2

A short description of series [7]: Cmax in rat at 10 mg/kg, po. The format is ADME, organism-based. Details: dose 10 mg/kg, route oral. The conditions noted are these: in vivo. In a few lines: as §1
A short description of series [8]: Cmax in monkey at 10 mg/kg, po. The format is ADME, organism-based, Macaca mulatta. The conditions noted are these: rhesus monkey, in vivo. Also noted: dose 10 mg/kg, route oral. In a few lines:
as §1

In the next series the target is Cytochrome P450 3A4 (Homo sapiens, UniProt P08684). As to the kind of experiment: Inhibition of CYP3A4 (unknown origin). The format is ADME.
Chain of Cytochrome P450 3A4 (P08684 whole entry): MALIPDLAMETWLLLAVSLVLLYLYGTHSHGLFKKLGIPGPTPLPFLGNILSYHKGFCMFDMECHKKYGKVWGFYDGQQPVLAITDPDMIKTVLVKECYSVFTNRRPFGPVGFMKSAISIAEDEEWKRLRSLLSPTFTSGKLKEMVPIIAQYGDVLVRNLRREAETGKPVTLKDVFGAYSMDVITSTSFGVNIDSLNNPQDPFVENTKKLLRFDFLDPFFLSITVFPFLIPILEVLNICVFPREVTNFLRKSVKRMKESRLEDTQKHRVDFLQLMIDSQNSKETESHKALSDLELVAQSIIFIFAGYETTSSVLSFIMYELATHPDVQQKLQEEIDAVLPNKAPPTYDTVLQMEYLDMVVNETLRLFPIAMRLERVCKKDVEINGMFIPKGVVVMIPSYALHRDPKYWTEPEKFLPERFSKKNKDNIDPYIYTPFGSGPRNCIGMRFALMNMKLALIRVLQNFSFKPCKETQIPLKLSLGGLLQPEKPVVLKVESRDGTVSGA
Series [9] can be described thus: Half life in rat at 2 mg/kg, iv. The series is classed as ADME, organism-based. Also noted: dose 2 mg/kg, route intravenous. The conditions noted are these: in vivo. In a few lines: as §1
Series [10] in a line: Clearance in rat at 2 mg/kg, iv. The format is ADME, organism-based. The conditions noted are these: in vivo. Also noted: dose 2 mg/kg, route intravenous. In outline: as §1
For a further series, the system named is Salmonella typhimurium. As to the kind of experiment: Genotoxicity in Salmonella typhimurium by AMES test. The conditions noted are these: salmonella enterica subsp. enterica serovar typhimurium. The series is classed as toxicity, organism-based.
In series [11] the target is T1, Prostaglandin D2 receptor 2. Put plainly: Antagonist activity at human recombinant CRTh2 expressed in CHO-K1 cells by cAMP TR FRET assay. The series is classed as functional, cell-based.
Series [12] deals with Ovis aries. As to the kind of experiment: Inhibition of carbachol-induced airway hyperresponsiveness in sheep at 3 mg/kg, iv bid. The format is functional, organism-based. Also noted: dose 3 mg/kg.
The next series addresses T2, Cytochrome P450 2B6 (Homo sapiens, UniProt P20813).
T2 sequence (P20813 whole entry): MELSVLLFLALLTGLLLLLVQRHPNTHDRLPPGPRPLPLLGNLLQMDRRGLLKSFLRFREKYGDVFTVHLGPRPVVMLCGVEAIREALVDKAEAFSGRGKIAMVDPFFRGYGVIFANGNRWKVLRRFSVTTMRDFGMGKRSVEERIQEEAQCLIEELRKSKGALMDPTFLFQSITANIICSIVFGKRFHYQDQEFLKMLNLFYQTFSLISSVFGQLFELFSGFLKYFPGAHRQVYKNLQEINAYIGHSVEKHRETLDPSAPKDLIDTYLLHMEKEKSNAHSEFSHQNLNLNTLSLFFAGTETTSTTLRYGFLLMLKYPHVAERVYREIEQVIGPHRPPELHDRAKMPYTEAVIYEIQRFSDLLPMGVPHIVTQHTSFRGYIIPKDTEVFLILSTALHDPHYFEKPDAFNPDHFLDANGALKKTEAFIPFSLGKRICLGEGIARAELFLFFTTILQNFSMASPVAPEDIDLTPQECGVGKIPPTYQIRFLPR
Put plainly: Inhibition of CYP2B6 (unknown origin). The format is ADME.

Series [13] in a line: Oral bioavailability in monkey at 10 mg/kg. The conditions noted are these: rhesus monkey, in vivo. The format is ADME, organism-based, Macaca mulatta.
The test system of series [14] is Mus musculus. As to the kind of experiment: Antiallergic activity in house dust mite-induced allergic airway disease BALB/c mouse model assessed as reduction in lymphocyte level in bronchoalveolar lavage fluid at 40 mg/kg, po after 72 hrs of HDM challenge. The series is classed as functional, organism-based. Details: dose 40 mg/kg. The conditions noted are these: Lung. In outline:
as §2

Series [15] concerns Mus musculus. Put plainly: Antiallergic activity in house dust mite-induced allergic airway disease BALB/c mouse model assessed as reduction in eosinophil level in bronchoalveolar lavage fluid at 40 mg/kg, po after 72 hrs of HDM challenge. The series is classed as functional, organism-based. Details: dose 40 mg/kg. The conditions noted are these: Lung. In a few lines: as §2

The target of a further series is T3, Cytochrome P450 1A2 (Homo sapiens, UniProt P05177).
T3 sequence (P05177 whole entry): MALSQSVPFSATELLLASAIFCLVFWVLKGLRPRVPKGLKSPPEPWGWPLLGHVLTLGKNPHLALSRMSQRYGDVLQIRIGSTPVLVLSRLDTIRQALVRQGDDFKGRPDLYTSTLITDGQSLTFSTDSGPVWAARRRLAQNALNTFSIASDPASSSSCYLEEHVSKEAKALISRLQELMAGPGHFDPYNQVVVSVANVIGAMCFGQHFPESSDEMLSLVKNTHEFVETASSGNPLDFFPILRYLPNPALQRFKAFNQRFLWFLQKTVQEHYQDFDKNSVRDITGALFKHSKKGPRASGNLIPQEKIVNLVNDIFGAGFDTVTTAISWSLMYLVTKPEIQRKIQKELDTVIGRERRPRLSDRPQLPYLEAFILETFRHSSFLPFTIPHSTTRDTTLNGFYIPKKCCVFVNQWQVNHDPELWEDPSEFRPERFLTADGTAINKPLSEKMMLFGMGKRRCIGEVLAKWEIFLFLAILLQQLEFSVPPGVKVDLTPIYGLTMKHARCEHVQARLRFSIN
Put plainly: Inhibition of CYP1A2 (unknown origin). The format is ADME.

Each structure is given as a SMILES string. Activity calls are given as the source filed them. The calls are words filed in the database; no cut-off is given here.

Chain of Cytochrome P450 2C19 (P33261 whole entry): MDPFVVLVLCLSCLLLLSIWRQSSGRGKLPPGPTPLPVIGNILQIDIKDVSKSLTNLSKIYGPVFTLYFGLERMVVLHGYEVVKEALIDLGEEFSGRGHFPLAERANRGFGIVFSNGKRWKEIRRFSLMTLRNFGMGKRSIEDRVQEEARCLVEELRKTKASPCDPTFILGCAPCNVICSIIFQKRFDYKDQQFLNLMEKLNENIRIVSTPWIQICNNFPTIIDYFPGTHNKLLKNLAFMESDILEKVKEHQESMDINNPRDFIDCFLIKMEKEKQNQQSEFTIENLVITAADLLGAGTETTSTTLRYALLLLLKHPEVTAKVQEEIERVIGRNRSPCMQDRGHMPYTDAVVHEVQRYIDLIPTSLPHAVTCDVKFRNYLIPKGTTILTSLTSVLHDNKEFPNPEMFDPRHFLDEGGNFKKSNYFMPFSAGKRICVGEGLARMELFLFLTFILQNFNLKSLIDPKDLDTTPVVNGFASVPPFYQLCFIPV

Take `Cc1c(-c2cn(C(C)C)c(=O)c3ccccc23)c2cc(F)ccc2n1CC(=O)O`: the Cmax in series [1] turned out to be 2010 ng/mL; in series [7], 253 ng/mL; in series [8] it was 2970 ng/mL. In the series with Ovis aries [2], the inhibition in vivo at 3 mg/kg was determined as 70%. The IC50 in series [3] was 0.0014 µM; against Cytochrome P450 2C19, above 100 µM; at Cytochrome P450 3A4, above 100 µM; in series [11] it was 0.006 µM; against Cytochrome P450 2B6 it was above 100 µM; against Cytochrome P450 1A2, above 100 µM. Further, the inhibition result in the series on Cavia porcellus, in the series with Mus musculus [5], with Mus musculus [6], in the series on Ovis aries [12], with Mus musculus [14] and with Mus musculus [15] was “Active” each time. Further, the half-life in series [4] was 4.1 h; in [9] it was 2.7 h. For the same compound, the bioavailability in the series with Rattus norvegicus is 35%; in series [13], 69%. In series [10], this compound registered a clearance of 18 mL/min/kg. In addition, in the series with Salmonella typhimurium, the Activity result is recorded as “Non-toxic”.

The record behind these values is ChEMBL document CHEMBL3232705, “Discovery of isoquinolinone indole acetic acids as antagonists of chemoattractant receptor homologous molecule expressed on Th2 cells (CRTH2) for the treatment of allergic inflammatory diseases” (J Med Chem, 2014).
